Data reported in ChEMBL document CHEMBL2384908, “Discovery of novel bromophenol 3,4-dibromo-5-(2-bromo-3,4-dihydroxy-6-(isobutoxymethyl)benzyl)benzene-1,2-diol as protein tyrosine phosphatase 1B inhibitor and its anti-diabetic properties in C57BL/KsJ-db/db mice” (Eur J Med Chem, 2013).
Activity calls are given as the source filed them. The rule behind the calls is not given here.

Legend:
[1] = molecular target: T1, Tyrosine-protein phosphatase non-receptor type 1 (Homo sapiens) (UniProt P18031); conditions: at 20 µg/mL
T1 sequence (whole entry): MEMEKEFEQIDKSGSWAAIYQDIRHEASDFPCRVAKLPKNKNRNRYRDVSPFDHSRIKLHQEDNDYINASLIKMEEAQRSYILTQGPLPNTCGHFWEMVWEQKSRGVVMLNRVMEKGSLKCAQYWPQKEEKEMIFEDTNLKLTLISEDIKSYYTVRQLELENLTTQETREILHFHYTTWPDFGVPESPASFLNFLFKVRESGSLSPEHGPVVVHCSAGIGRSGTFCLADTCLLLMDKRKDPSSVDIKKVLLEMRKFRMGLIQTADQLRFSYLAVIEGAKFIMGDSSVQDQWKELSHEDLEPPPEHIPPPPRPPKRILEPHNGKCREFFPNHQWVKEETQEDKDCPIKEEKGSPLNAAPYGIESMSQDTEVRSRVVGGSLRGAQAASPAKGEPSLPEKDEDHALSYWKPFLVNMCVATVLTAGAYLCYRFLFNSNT

[2] = molecular target: T1, Tyrosine-protein phosphatase non-receptor type 1 (Homo sapiens); conditions: at 5 µg/mL
[3] = molecular target: T2, Tyrosine-protein phosphatase non-receptor type 1 (Homo sapiens, UniProt P18031); assay: Inhibition of human recombinant GST-tagged PTP1B using para-nitrophenyl phosphate as substrate after 2 mins
T2 sequence (P18031 whole entry): T1 sequence (whole entry)

[4] = tested on: Mus musculus; assay: Antidyslipidemic activity in C57BL/KsJ db/db mouse assessed as reduction of total cholesterol level in blood at 50 mg/kg, po administered for 6 weeks (reference value: 3.3 +/- 0.5 mmol/l); type: functional
[5] = tested on: Mus musculus; assay: […] activity in C57BL/KsJ db/db mouse assessed as reduction of glycated serum protein level in blood at 50 mg/kg, po administered for 6 weeks (reference value: 1.62 +/- 0.27 mmol/l); type: functional
How it was run: (§1)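 db/db mice (C57BL/KsJ, 6-8 weeks, n = 10/group) given compound orally once daily for six weeks in 0.5% CMC-Na with 2% tween-80. Vehicle model group; db/dm mice as controls. At the end, overnight fast, then dosing; eyeball blood taken 1 h later into heparin tubes. HbA1c read by reagent kit. GSP measured in plasma by fructosamine method. Mean ± s.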

[6] = tested on: Mus musculus; assay: Antidyslipidemic activity in C57BL/KsJ db/db mouse assessed as reduction of total cholesterol level in blood at 50 mg/kg, po administered for 6 weeks measured on 2nd week (reference value: 3.5 +/- 0.2 mmol/l); type: functional
[7] = tested on: Mus musculus; assay: […] activity in C57BL/KsJ db/db mouse assessed as reduction of HbA1c level in blood at 50 mg/kg, po administered for 6 weeks (reference value: 2.65 +/- 0.40%); type: functional; parameters: scale not given: the % may be the effect or the level left
How it was run: as §1

[8] = tested on: Mus musculus; assay: Antidiabetic activity in C57BL/KsJ db/db mouse assessed as reduction of blood glucose level at 50 mg/kg, po administered for 6 weeks measured on first week; type: functional
How it was run: (§2)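 C57BL/KsJ db/db mice, 6-8 weeks old, one-week adaptation, n = 10 per group, chow and water ad libitum. Compound suspended in 0.5% CMC-Na with 2% tween-80, given orally once daily for six weeks (about 0.2 mL/20 g). Vehicle-treated db/db model group. Blood glucose read weekly by glucometer.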

[9] = tested on: Mus musculus; assay: Antidiabetic activity in C57BL/KsJ db/db mouse assessed as reduction of blood glucose level at 50 mg/kg, po administered for 6 weeks; type: functional
How it was run: as §2

[10] = tested on: Mus musculus; assay: Antidyslipidemic activity in C57BL/KsJ db/db mouse assessed as reduction of triglycerides level in blood at 50 mg/kg, po administered for 6 weeks (reference value: 1.05 +/- 0.11 mmol/l); type: functional
[11] = tested on: Mus musculus; assay: Antidyslipidemic activity in C57BL/KsJ db/db mouse assessed as reduction of triglycerides level in blood at 50 mg/kg, po administered for 6 weeks measured on 2nd week (reference value: 1.08 +/- 0.07 mmol/l); type: functional
[12] = tested on: Mus musculus; assay: Antidyslipidemic activity in po dosed C57BL/KsJ db/db mouse assessed as reduction of total cholesterol level in blood administered for 6 weeks; type: functional, organism-based
[13] = tested on: Mus musculus; assay: Toxicity in C57BL/KsJ db/db mouse assessed as change in body weight at 25 to 50 mg/kg, po administered for 6 weeks; type: organism-based; parameters: dose 25-50 mg/kg, route oral; conditions: in vivo, 1008 h
[14] = tested on: Mus musculus; assay: Toxicity in C57BL/KsJ db/db mouse assessed as mortality at 25 to 50 mg/kg, po administered for 6 weeks; type: organism-based; parameters: dose 25-50 mg/kg, route oral; conditions: in vivo, 1008 h
[15] = tested on: Mus musculus; assay: Antidyslipidemic activity in C57BL/KsJ db/db mouse assessed as reduction of triglycerides level in blood at 25 mg/kg, po administered for 6 weeks measured on 2nd week (reference value: 1.08 +/- 0.07 mmol/l); type: functional
[16] = tested on: Mus musculus; assay: […] activity in C57BL/KsJ db/db mouse assessed as reduction of glycated serum protein level in blood at 25 mg/kg, po administered for 6 weeks (reference value: 1.62 +/- 0.27 mmol/l); type: functional
How it was run: as §1

[17] = tested on: Mus musculus; assay: Antidiabetic activity in C57BL/KsJ db/db mouse assessed as reduction of food and water intake at 25 to 50 mg/kg, po administered for 6 weeks; type: functional, organism-based
How it was run: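 db/db mice (C57BL/KsJ, 6-8 weeks), n = 10 per group, dosed orally once daily for six weeks as a suspension in 0.5% CMC-Na plus 2% tween-80. Vehicle model group; db/dm mice as non-diabetic controls. Food intake recorded weekly.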

[18] = tested on: Mus musculus; assay: Antidyslipidemic activity in po dosed C57BL/KsJ db/db mouse assessed as reduction of triglycerides level in blood administered for 6 weeks; type: functional, organism-based
[19] = tested on: Mus musculus; assay: Antidiabetic activity in C57BL/KsJ db/db mouse assessed as reduction of blood glucose level at 25 mg/kg, po administered for 6 weeks measured on 3rd week; type: functional; parameters: scale not given: the % may be the effect or the level left
How it was run: as §2

[20] = tested on: Mus musculus; assay: Antidyslipidemic activity in C57BL/KsJ db/db mouse assessed as reduction of triglycerides level in blood at 25 mg/kg, po administered for 6 weeks (reference value: 1.05 +/- 0.11 mmol/l); type: functional
[21] = tested on: Mus musculus; assay: Antidyslipidemic activity in C57BL/KsJ db/db mouse assessed as reduction of total cholesterol level in blood at 25 mg/kg, po administered for 6 weeks measured on 2nd week (reference value: 3.5 +/- 0.2 mmol/l); type: functional
[22] = tested on: Mus musculus; assay: Antidyslipidemic activity in C57BL/KsJ db/db mouse assessed as reduction of total cholesterol level in blood at 25 mg/kg, po administered for 6 weeks (reference value: 3.3 +/- 0.5 mmol/l); type: functional
[23] = tested on: Mus musculus; assay: Antidiabetic activity in C57BL/KsJ db/db mouse assessed as reduction of blood glucose level at 50 mg/kg, po administered for 6 weeks measured on 3rd week; type: functional; parameters: scale not given: the % may be the effect or the level left
How it was run: as §2

[24] = tested on: Mus musculus; assay: […] activity in C57BL/KsJ db/db mouse assessed as reduction of HbA1c level in blood at 25 mg/kg, po administered for 6 weeks (reference value: 2.65 +/- 0.40%); type: functional; parameters: scale not given: the % may be the effect or the level left
How it was run: as §1

inhibition [1] | inhibition [2] | Structure (SMILES) | other results
86.2% | 55.7% | CCCOCc1cc(O)c(O)c(Br)c1Cc1cc(O)c(O)c(Br)c1Br | 
61.8% | 17.7% | COCc1cc(OC)c(OC)c(Br)c1C(=O)c1cc(OC)c(OC)c(Br)c1Br | 
50.6% | 17.3% | CCOCc1cc(O)c(O)c(Br)c1Cc1cc(O)c(O)c(Br)c1 | 
55.3% | 23.8% | COC(=O)c1cc(OC)c(OC)c(Br)c1C(=O)c1cc(OC)c(OC)c(Br)c1Br | 
73.8% | 17.6% | CCOCc1cc(OC)c(OC)c(Br)c1C(=O)c1cc(OC)c(OC)c(Br)c1Br | 
87.5% | 43.1% | COc1cc(Cc2c(C)cc(OC)c(OC)c2Br)c(Br)c(Br)c1OC | 
51.9% | 25.3% | COCc1cc(O)c(O)c(Br)c1Cc1cc(O)c(O)c(Br)c1Br | 
14.5% |  | COc1cc(Cc2c(C)cc(OC)c(OC)c2Br)cc(Br)c1OC | 
10.6% |  | COc1cc(C2OC(=O)c3cc(OC)c(OC)c(Br)c32)c(Br)c(Br)c1OC (configuration not stated) | 
64.6% | 27.2% | CCCCOCc1cc(O)c(O)c(Br)c1Cc1cc(O)c(O)c(Br)c1Br | 
29.9% |  | COc1cc(C(=O)c2c(C(=O)O)cc(OC)c(OC)c2Br)c(Br)c(Br)c1OC | 
75.3% | 40.1% | COc1c(Br)c(C)c(Cc2c(Br)c(Br)c(OC)c(OC)c2Br)c(Br)c1OC | 
36.7% |  | COc1cc(C(=O)c2c(C)cc(OC)c(OC)c2Br)cc(Br)c1OC | 
28.9% |  | COc1ccc(C(=O)c2c(C)cc(OC)c(OC)c2Br)cc1OC | 
5.62% |  | COc1cc(Cc2c(CO)cc(OC)c(OC)c2Br)cc(Br)c1OC | 
48.6% |  | COc1cc(C(=O)c2c(C)cc(OC)c(OC)c2Br)c(Br)c(Br)c1OC | 
72.6% | 38.2% | COc1cc(C)c(Cc2c(Br)c(Br)c(OC)c(OC)c2Br)c(Br)c1OC | 
 |  | Oc1cc(Cc2cc(Br)c(O)c(Br)c2Br)c(Br)c(Br)c1O | IC50 [3]: 2.42 µM
11.4% |  | COc1cc(C2OCc3cc(OC)c(OC)c(Br)c32)c(Br)c(Br)c1OC (configuration not stated) | 
 |  | CN(CCOc1ccc(CC2SC(=O)NC2=O)cc1)c1ccccn1 (configuration not stated) [ROSIGLITAZONE] | Activity [4]: 7.7 mmol/L; Activity [5]: 2.6 mmol/L; Activity [6]: 6.5 mmol/L; Activity [7]: 2.56%; Activity [8]: 8.9 mmol/L; Activity [9]: 8 mmol/L; Activity [10]: 1.29 mmol/L; Activity [11]: 1.06 mmol/L
74.9% | 29.1% | COc1cc(Cc2c(CO)cc(OC)c(OC)c2Br)c(Br)c(Br)c1OC | 
53.4% | 32.1% | Cc1cc(O)c(O)c(Br)c1Cc1cc(O)c(O)c(Br)c1Br | 

Structure (SMILES) | inhibition [1] | inhibition [2] | other results
CC(C)COCc1cc(O)c(O)c(Br)c1Cc1cc(O)c(O)c(Br)c1Br | 96.2% | 48.3% | Activity [12]: Dose-dependent effect; Activity [13]: Toxic; Activity [4]: 9.1 mmol/L; Activity [14]: Non-toxic; Activity [15]: 1.16 mmol/L; Activity [16]: 3.29 mmol/L; Activity [17]: Active; Activity [5]: 3 mmol/L; Activity [6]: 7.8 mmol/L; Activity [7]: 3.03%; Activity [18]: Dose-dependent effect; Activity [19]: 32.7%; Activity [20]: 1.41 mmol/L; Activity [21]: 7.7 mmol/L; Activity [22]: 8.5 mmol/L; Activity [10]: 1.48 mmol/L; Activity [23]: 36.4%; Activity [11]: 1.35 mmol/L; Activity [24]: 3.24%
